From ChEMBL document CHEMBL6071194, “Building Metabolically Stable and Potent Anti-HIV Thioether-Lipid Analogues of Tenofovir Exalidex: A thorough Pharmacological Analysis” (J Med Chem, 2024)

How the values were obtained:
[1] = Therapeutic index, ratio of CC50 for HEK293T cells to IC50 for HIV-1 sub-type-C MJ4 infected in HEK293T cells; assay type: toxicity, cell-based; settings: human, read-out: Ratio CC50/IC50
Procedure, shortened: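 HEK293T cells (2 × 10⁴/well) with HSA-formulated compound (5:1 molar), 3-fold dilutions, 48 h at 37 °C. […] IC50 from luciferase after single-cycle infection with HIV-like particles carrying MJ4 subtype C RT/IN, over the noncytotoxic range.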

[2] = Prodrug conversion in C57BL/6 mouse liver assessed as Tmax of TFV metabolite at 10 mg/kg, po measured for 24 hrs by LC-MS/MS analysis; assay type: ADME, organism-based; settings: in vivo
Procedure, shortened: (§1)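 After a single 10 mg/kg gavage (10% EtOH/90% olive oil) in male C57BL/6 mice, liver, kidney and brain were collected at 1, 4 and 24 h (n = 3 per time point). Tissues were rinsed in ice-cold saline and homogenized in ice-cold PBS pH 7.4 (3× weight for brain, 5× for liver and kidney). Prodrug and TFV were measured by LC–MS/MS; AUC0–24h by the linear trapezoidal rule.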

[3] = Prodrug conversion in C57BL/6 mouse liver assessed as Cmax of TFV metabolite at 10 mg/kg, po measured for 24 hrs by LC-MS/MS analysis; assay type: ADME, organism-based; settings: in vivo; procedure, shortened: as §1
[4] = Prodrug conversion in C57BL/6 mouse liver assessed as AUC (0 to 24 hrs) of TFV metabolite at 10 mg/kg, po measured for 24 hrs by LC-MS/MS analysis; assay type: ADME, organism-based; settings: in vivo; procedure, shortened: as §1
[5] = Ratio of AUC (0 to 24 hrs) of prodrug to TFV metabolite in C57BL/6 mouse liver at 10 mg/kg, po measured for 24 hrs by LC-MS/MS analysis; assay type: ADME, organism-based; settings: in vivo; procedure, shortened: as §1
[6] = Clearance in C57BL/6 mouse plasma at 3 mg/kg, iv measured for 8 hrs by LC-MS/MS analysis; assay type: ADME, organism-based; settings: in vivo
Procedure, shortened: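 Male C57BL/6 mice got a single 3 mg/kg i.v. dose in 10% PEG-300, 10% Solutol HS-15 and 80% saline, n = 3 per time point. Retro-orbital blood was taken at 0.1–8 h and plasma prodrug measured by LC–MS/MS. AUC0–8h used the trapezoidal rule; Cl = Dose/AUC0–8h.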

[7] = Clearance in C57BL/6 mouse plasma at 10 mg/kg, po measured for 24 hrs by LC-MS/MS analysis; assay type: ADME, organism-based; settings: in vivo
Procedure, shortened: (§2)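 Male C57BL/6 mice (8–12 weeks, 20–30 g) got a single gavage of 10 mg/kg in 10% EtOH/90% olive oil, n = 3 per time point with sparse sampling. Retro-orbital blood was taken at 0.25–24 h and plasma spun off. Prodrug and TFV were measured by LC–MS/MS.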

[8] = Prodrug conversion in C57BL/6 mouse plasma assessed as Tmax of TFV metabolite at 10 mg/kg, po measured for 24 hrs by LC-MS/MS analysis; assay type: ADME, organism-based; settings: in vivo; procedure, shortened: as §2
[9] = Prodrug conversion in C57BL/6 mouse plasma assessed as AUC (0 to 24 hrs) of TFV metabolite at 10 mg/kg, po measured for 24 hrs by LC-MS/MS analysis; assay type: ADME, organism-based; settings: in vivo; procedure, shortened: as §2
[10] = Tmax in C57BL/6 mouse kidney at 10 mg/kg, po measured for 24 hrs by LC-MS/MS analysis; assay type: ADME, organism-based; procedure, shortened: as §1
[11] = Prodrug conversion in C57BL/6 mouse kidney assessed as Tmax of TFV metabolite at 10 mg/kg, po measured for 24 hrs by LC-MS/MS analysis; assay type: ADME, organism-based; settings: in vivo; procedure, shortened: as §1
[12] = Prodrug conversion in C57BL/6 mouse kidney assessed as Cmax of TFV metabolite at 10 mg/kg, po measured for 24 hrs by LC-MS/MS analysis; assay type: ADME, organism-based; settings: in vivo; procedure, shortened: as §1
[13] = Ratio of AUC (0 to 24 hrs) of prodrug to TFV metabolite in C57BL/6 mouse kidney at 10 mg/kg, po measured for 24 hrs by LC-MS/MS analysis; assay type: ADME, organism-based; settings: in vivo; procedure, shortened: as §1
[14] = Tmax in C57BL/6 mouse brain at 10 mg/kg, po measured for 24 hrs by LC-MS/MS analysis; assay type: ADME, organism-based; procedure, shortened: as §1
[15] = Prodrug conversion in C57BL/6 mouse kidney assessed as AUC (0 to 24 hrs) of TFV metabolite at 10 mg/kg, po measured for 24 hrs by LC-MS/MS analysis; assay type: ADME, organism-based; settings: in vivo; procedure, shortened: as §1
[16] = Stability in human liver microsomes assessed as compound remaining at 3 uM pretreated for 5 mins followed by NADPH addition measured upto 120 mins by LC-MS/MS analysis; assay type: ADME, Microsome; settings: 2.083 h, time < 125 min
Procedure, shortened: (§3)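 Human liver microsomes (1 mg/mL) in 100 mM potassium phosphate were preincubated with 3 µM test compound (final) at 37 °C for 5 min, then started with NADPH. Duplicate aliquots at 0, 15, 30, 60 and 120 min were quenched in cold MeOH with internal standard and analysed by LC–MS/MS. Values were normalized to 0 min; a no-NADPH control was read at 120 min.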

[17] = Metabolic stability in human liver microsomes assessed as half life; assay type: ADME, Microsome; procedure, shortened: as §3
[18] = Tmax in C57BL/6 mouse liver at 10 mg/kg, po measured for 24 hrs by LC-MS/MS analysis; assay type: ADME, organism-based; procedure, shortened: as §1
[19] = Half life in C57BL/6 mouse plasma at 10 mg/kg, po measured for 24 hrs by LC-MS/MS analysis; assay type: ADME, organism-based; settings: in vivo; procedure, shortened: as §2
[20] = Volume of distribution in C57BL/6 mouse plasma at 10 mg/kg, po measured for 24 hrs by LC-MS/MS analysis; assay type: ADME, organism-based; settings: in vivo; procedure, shortened: as §2
[21] = Prodrug conversion in C57BL/6 mouse plasma assessed as Cmax of TFV metabolite at 10 mg/kg, po measured for 24 hrs by LC-MS/MS analysis; assay type: ADME, organism-based; settings: in vivo; procedure, shortened: as §2
[22] = Ratio of AUC (0 to 24 hrs) of prodrug to TFV metabolite in C57BL/6 mouse plasma at 10 mg/kg, po measured for 24 hrs by LC-MS/MS analysis; assay type: ADME, organism-based; settings: in vivo; procedure, shortened: as §2

CCCCCCCCCCCCCCCCOCCCOP(=O)(O)CO[C@H](C)Cn1cnc2c(N)ncnc21 [TENOFOVIR EXALIDEX]
selectivity ratio [1]: 5420

C[C@H](Cn1cnc2c(N)ncnc21)OCP(=O)(O)OCCCSCCCCCCCCCCCCC#C[Si](C)(C)C
selectivity ratio [1]: > 4170

C[C@H](Cn1cnc2c(N)ncnc21)OCP(=O)(O)OCCCSCCCCCCCCCCCCC#CC(C)(C)C
selectivity ratio [1]: > 516

CCCCCCCCCCCCCCSCCCOP(=O)(O)CO[C@H](C)Cn1cnc2c(N)ncnc21
selectivity ratio [1]: > 16700

C[C@H](Cn1cnc2c(N)ncnc21)OCP(=O)(O)OCCCSCCCCCCCCCCCCc1ccc(F)cc1.N
selectivity ratio [1]: > 11100
Tmax [2]: 24 h
Cmax [3]: 3980 ng/mL
AUC [4]: 72500 ng·h/mL
Ratio [5]: 0.877
CL [6]: 134 mL/min/kg
CL [7]: 134 mL/min/kg
Tmax [8]: 4 h
AUC [9]: 635 ng·h/mL
Tmax [10]: 4 h
Tmax [11]: 24 h
Cmax [12]: 1420 ng/mL
Ratio [13]: 0.322
Tmax [14]: 4 h
AUC [15]: 23800 ng·h/mL

COC(=O)CCCCCCCCCCCCCCCSCCCOP(=O)(O)CO[C@H](C)Cn1cnc2c(N)ncnc21
selectivity ratio [1]: > 70

C[C@H](Cn1cnc2c(N)ncnc21)OCP(=O)(O)OCCCSCCCCCCCCCCCOc1ccccc1.N
Stability [16]: 69%
selectivity ratio [1]: > 8060

C[C@H](Cn1cnc2c(N)ncnc21)OCP(=O)(O)OCCCSCCCCCCCCCCCOC1CCCCC1
selectivity ratio [1]: > 542

CCCCCCCCCCCCSCCCOP(=O)(O)CO[C@H](C)Cn1cnc2c(N)ncnc21
selectivity ratio [1]: > 532

CCCCCCCCCCCCCSCCCCCCOP(=O)(O)CO[C@H](C)Cn1cnc2c(N)ncnc21
selectivity ratio [1]: > 1370

C[C@H](Cn1cnc2c(N)ncnc21)OCP(=O)(O)OCCCSCCCCCCCCCCCCc1ccccc1
selectivity ratio [1]: > 12500

C[C@H](Cn1cnc2c(N)ncnc21)OCP(=O)(O)OCCCSCCCCCCCCCCC#Cc1ccc(F)cc1
selectivity ratio [1]: > 10000

C#CCCCCCCCCCCCCCCSCCCOP(=O)(O)CO[C@H](C)Cn1cnc2c(N)ncnc21
selectivity ratio [1]: > 3570

C[C@H](Cn1cnc2c(N)ncnc21)OCP(=O)(O)OCCCSCCCCCCCCCCCCCCC(C)(C)C
selectivity ratio [1]: 138

C[C@H](Cn1cnc2c(N)ncnc21)OCP(=O)(O)OCCCSCCCCCCCCCCCSc1ccccc1
selectivity ratio [1]: > 594

C[C@H](Cn1cnc2c(N)ncnc21)OCP(=O)(O)OCCCSCCCCCCCCCCC#Cc1ccccc1
selectivity ratio [1]: > 12500

C[C@H](Cn1cnc2c(N)ncnc21)OCP(=O)(O)OCCCOCCCCCCCCCCCCCCCC(F)(F)F.N
half-life [17]: 2 h

CCCCCCCCCCSCCCCCCCCCOP(=O)(O)CO[C@H](C)Cn1cnc2c(N)ncnc21
selectivity ratio [1]: > 1720

C[C@H](Cn1cnc2c(N)ncnc21)OCP(=O)(O)OCCCSCCCCCCCCCCCCC1CCCCC1.N
selectivity ratio [1]: > 2000
Tmax [18]: 4 h
Tmax [2]: 24 h
Cmax [3]: 3900 ng/mL
AUC [4]: 66600 ng·h/mL
Ratio [5]: 0.411
CL [6]: 85.8 mL/min/kg
t1/2 [19]: 3.07 h
CL [7]: 85.8 mL/min/kg
Vd [20]: 228 L/kg
Tmax [8]: 4 h
Cmax [21]: 47.8 ng/mL
AUC [9]: 740 ng·h/mL
Ratio [22]: 1.44
Tmax [10]: 4 h
Tmax [11]: 24 h
Ratio [13]: 0.488
AUC [15]: 22100 ng·h/mL

CCCCSCCCCCCCCCCCCCCCOP(=O)(O)CO[C@H](C)Cn1cnc2c(N)ncnc21
selectivity ratio [1]: > 331

CC(C)[Si](C#CCCCCCCCCCCCSCCCOP(=O)(O)CO[C@H](C)Cn1cnc2c(N)ncnc21)(C(C)C)C(C)C
selectivity ratio [1]: 224

C[C@H](Cn1cnc2c(N)ncnc21)OCP(=O)(O)OCCCSCCCCCCCCCCCOc1ccc(F)cc1.N
Stability [16]: 85%
selectivity ratio [1]: 6250

CCCCCCCSCCCCCCCCCCCCOP(=O)(O)CO[C@H](C)Cn1cnc2c(N)ncnc21
selectivity ratio [1]: > 296

CCCCCCCCCCCCCCCCSCCCOP(=O)(O)CO[C@H](C)Cn1cnc2c(N)ncnc21.N
selectivity ratio [1]: 4980
Tmax [2]: 4 h
Cmax [3]: 1440 ng/mL
AUC [4]: 29100 ng·h/mL
Ratio [5]: 0.222
CL [6]: 147 mL/min/kg
CL [7]: 147 mL/min/kg
Tmax [8]: 4 h
Cmax [21]: 39.4 ng/mL
AUC [9]: 657 ng·h/mL
Ratio [22]: 0.333
Tmax [11]: 4 h
Cmax [12]: 695 ng/mL
AUC [15]: 14600 ng·h/mL

CCCCCCCCCCCCCCCCCSCCOP(=O)(O)CO[C@H](C)Cn1cnc2c(N)ncnc21
selectivity ratio [1]: 7150

C[C@H](Cn1cnc2c(N)ncnc21)OCP(=O)(O)OCCCSCCCCCCCCCCC#CC1CCCCC1
selectivity ratio [1]: > 7580
